According to ChEMBL document CHEMBL1153609, “Synthesis and cytotoxic activity of alpha-santonin derivatives” (Eur J Med Chem, 2009):
pIC50: −log10 of the molar value.

Assays:
[1] = tested on: SF-295; experiment: Cytotoxicity against human SF295 cells after 72 hrs by MTT assay; assay type: functional, cell-based; details: SF-295, 72 h
Outline: (§1)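 Cells kept in RPMI-1640 with 10% FBS, 2 mM glutamine, penicillin/streptomycin, at 37 °C under 5% CO2. Seeded at 10^5 cells/well (adherent) or 0.5×10^5 cells/well (suspension). After 24 h, compounds in DMSO (0.09–25 μg/mL) added for 72 h; doxorubicin positive control. Medium then replaced with 0.5 mg/mL MTT for 3 h, formazan dissolved in DMSO, absorbance read at 595 nm as % of control; IC50 derived.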

[2] = tested on: HCT-8; experiment: Cytotoxicity against human HCT8 cells after 72 hrs by MTT assay; assay type: functional, cell-based; details: HCT-8, 72 h; outline: as §1
[3] = tested on: UACC-257; experiment: Cytotoxicity against human UACC257 cells after 72 hrs by MTT assay; assay type: functional, cell-based; details: UACC-257, 72 h; outline: as §1
[4] = tested on: HL-60; experiment: Cytotoxicity against human HL60 cells after 72 hrs by MTT assay; assay type: functional, cell-based; details: HL-60, 72 h; outline: as §1
[5] = tested on: A549; experiment: Cytotoxicity against human A549 cells after 72 hrs by MTT assay; assay type: functional, cell-based; details: A549, 72 h; outline: as §1
[6] = tested on: MDA-MB-435; experiment: Cytotoxicity against human MDA-MB-435 cells after 72 hrs by MTT assay; assay type: functional, cell-based; details: MDA-MB-435, 72 h; outline: as §1
[7] = tested on: OVCAR-8; experiment: Cytotoxicity against human OVCAR8 cells after 72 hrs by MTT assay; assay type: functional, cell-based; details: OVCAR-8, 72 h; outline: as §1
[8] = tested on: PBMC; experiment: Cytotoxicity against human PBMC cells after 72 hrs by alamar blue assay; assay type: cell-based
Outline: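 PBMC came from heparinized blood of healthy non-smoking donors and were isolated by Ficoll-Hypaque density gradient. Cultured in RPMI-1640 with 20% FBS, glutamine and antibiotics, with 2% phytohemagglutinin. Plated at 3×10^5 cells/well; after 24 h, compounds in DMSO (0.09–25 μg/mL) added for 72 h; doxorubicin positive control. Resazurin added 24 h before end; absorbance read at 570 and 595 nm as % of control.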

[9] = tested on: PC-3; experiment: Cytotoxicity against human PC3 cells after 72 hrs by MTT assay; assay type: functional, cell-based; details: PC-3, 72 h; outline: as §1
[10] = tested on: A704; experiment: Cytotoxicity against human A704 cells after 72 hrs by MTT assay; assay type: functional, cell-based; details: A704, 72 h; outline: as §1

SMILES | pIC50 [1] | pIC50 [2] | pIC50 [3] | pIC50 [4] | pIC50 [5] | pIC50 [6] | pIC50 [7] | pIC50 [8] | pIC50 [9] | pIC50 [10]
C=C1C(=O)O[C@H]2[C@H]1CC[C@]1(C)C3(C)C(=O)C=CC231 (some centres not stated) | 5.67 | 5.71 | 5.31 | 5.64 | 4.84 | 5.34 | 5.41 | 4.87 | 5.29 | 5.44
CC(=O)O[C@]1(C)CC[C@H]2[C@H](C)C(=O)O[C@@H]2C2=C(C)C(=O)C[C@H]21 | < 4.00 | < 4.00 | < 4.00 | < 4.00 | < 4.00 | < 4.00 | < 4.00 | – | < 4.00 | < 4.00
C[C@@H]1C(=O)O[C@H]2[C@H]1CC[C@]1(C)C3(C)C(=O)C=CC231 (some centres not stated) [LUMISANTONIN] | 4.16 | 4.23 | < 4.00 | 4.10 | 4.16 | 4.04 | 4.30 | – | 4.18 | 4.07
CC(C)=C1CC[C@H]2[C@H](C)C(=O)O[C@@H]2/C1=C\CC(=O)O [ISOFOTOSANTONIC ACID] | < 4.00 | < 4.00 | < 4.00 | < 4.00 | < 4.00 | < 4.00 | < 4.00 | – | < 4.00 | < 4.00
CC1=C2[C@H]3OC(=O)[C@@H](C)[C@@H]3CC[C@@](C)(O)[C@@H]2C[C@@H]1O | < 4.00 | < 4.00 | < 4.00 | < 4.00 | < 4.00 | < 4.00 | < 4.00 | – | < 4.00 | < 4.00
C=C1C(=O)O[C@@H]2C3=C(C)C(=O)C=C[C@]3(C)CC[C@@H]12 | 5.57 | 5.53 | 5.22 | 5.94 | 4.87 | 5.17 | 5.16 | 5.49 | 4.88 | 4.99
CC(=O)O[C@]1(C)CC[C@H]2[C@H](C)C(=O)O[C@@H]2C2=C(C)[C@@H](O)C[C@H]21 | < 4.00 | < 4.00 | < 4.00 | < 4.00 | < 4.00 | < 4.00 | < 4.00 | – | < 4.00 | < 4.00
C=C1C(=O)O[C@@H]2C3=C(C)C(=O)C[C@H]3[C@](C)(OC(C)=O)CC[C@@H]12 | 5.51 | 6.44 | 5.11 | 5.80 | 4.99 | 5.05 | 5.06 | 4.87 | 4.84 | 5.03
CC1=C2[C@H]3OC(=O)[C@@H](C)[C@@H]3CC[C@@](C)(O)[C@@H]2CC1=O | < 4.00 | < 4.00 | < 4.00 | < 4.00 | < 4.00 | < 4.00 | < 4.00 | – | < 4.00 | < 4.00
CC1=C2[C@H]3OC(=O)[C@](C)([Se]c4ccccc4)[C@@H]3CC[C@@]2(C)C=CC1=O | < 4.00 | < 4.00 | < 4.00 | < 4.00 | < 4.00 | < 4.00 | < 4.00 | – | < 4.00 | < 4.00
CC1=C2[C@H]3OC(=O)[C@@H](C)[C@@H]3CC[C@@]2(C)C=CC1=O [SANTONIN] | < 4.00 | < 4.00 | < 4.00 | < 4.00 | < 4.00 | < 4.00 | < 4.00 | – | < 4.00 | < 4.00
COc1cccc2c1C(=O)c1c(O)c3c(c(O)c1C2=O)C[C@@](O)(C(=O)CO)C[C@@H]3O[C@H]1C[C@H](N)[C@H](O)[C@H](C)O1 [DOXORUBICIN] | 6.32 | 7.70 | 6.22 | 7.40 | 6.14 | 6.02 | 6.29 | 5.75 | 5.88 | 5.70
